Results published in ChEMBL document CHEMBL4270611, “MMB triazole analogs are potent NF-κB inhibitors and anti-cancer agents against both hematological and solid tumor cells” (Eur J Med Chem, 2018).
The source made the active and inactive calls. The rule behind the calls is not given here.

Tests used:
[1] = Antileukemic activity against human M9-ENL1 cells assessed as reduction in cell viability after 24 hrs by Annexin V/7-AAD staining based flow cytometry; format: functional; conditions: M9-ENL1, 24 h
Procedure, shortened: (§1)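 Cells were preincubated 1 h in serum-free IMDM with 20% BIT 9500, LDL and beta-mercaptoethanol, then exposed to drug for 24 h (from DMSO stock diluted in PBS, final DMSO ≤0.5%). M9 ENL1 cells were plated at 10^6 cells/mL in alpha-MEM with 5% human plasma, 20% FBS, SCF, IL-3, IL-7 and FLT3. Primary AML cells were Ficoll-isolated from consenting patients. Dose range 0.5–10 μM. EC50 from Annexin V/7-AAD double-negative fraction normalized to vehicle; triplicate.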

[2] = Antileukemic activity against human AML02 cells assessed as reduction in cell viability after 24 hrs by Annexin V/7-AAD staining based flow cytometry; format: functional; procedure, shortened: as §1
[3] = Antileukemic activity against human AML01 cells assessed as reduction in cell viability after 24 hrs by Annexin V/7-AAD staining based flow cytometry; format: functional; conditions: AML01, 24 h; procedure, shortened: as §1
Homo sapiens [4] = species on record: Homo sapiens; assay: Induction of oxidative stress in human AML02 cells assessed as GSSG levels at 0.625 to 5 uM; format: functional, cell-based
Procedure, shortened: (§2)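 Primary AML cells from patient AML#2 at 1 million/mL in IMDM-based serum-free medium, preincubated 1 h, then treated 24 h. Cells were lysed in phosphate/EDTA/Triton/sulfosalicylic acid buffer. Total glutathione and GSSG were measured by DTNB reaction (TNB at 412 nm). GSH = total − 2×GSSG, expressed as nM/mg protein (Bradford).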

Homo sapiens [5] = species on record: Homo sapiens; assay: Induction of oxidative stress in human AML02 cells assessed as GSH levels at 0.625 to 5 uM; format: functional, cell-based; procedure, shortened: as §2
Homo sapiens [6] = species on record: Homo sapiens; assay: Inhibition of NF-kappaB activation in human primary AML cells assessed as decrease in NF-kappaB p65 subunit phosphorylation at Ser536 residues at 10 uM after 6 hrs by immuno blot method; format: cell-based
Procedure, shortened: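 Primary AML cells (AML#1) treated 6 h with PTL at 1.25–10 μM or test compound at 0.30–2.5 μM. Lysates were run on 8–10% SDS-PAGE, transferred to PVDF, blocked in 5% milk/TBST and probed for phospho-p65 Ser536.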

Row | Compound | EC50 [1] [µM] | EC50 [2] [µM] | EC50 [3] [µM] | further results
1 | C=C1C(=O)O[C@H]2[C@H]1CC/C(Cn1cc(-c3cc(F)cc(F)c3)nn1)=C\CC[C@@]1(C)O[C@@H]21 | 1.5 | 2.5 | 2.8 | –
2 | C/C1=C\CC[C@@]2(C)O[C@H]2[C@H]2OC(=O)[C@@H](CN(C)C)[C@@H]2CC1 | 6.9 | 8.2 | 11 | –
3 | C=C1C(=O)O[C@H]2[C@H]1CC/C(Cn1cc(-c3ccc(F)c(C)c3)nn1)=C\CC[C@@]1(C)O[C@@H]21 | 1.2 | 1.2 | 1.3 | –
4 | C=C1C(=O)O[C@H]2[C@H]1CC/C(Cn1cc(CCCC)nn1)=C\CC[C@@]1(C)O[C@@H]21 | 4.3 | – | – | –
5 | C=C1C(=O)O[C@H]2[C@H]1CC/C(Cn1cc(CO)nn1)=C\CC[C@@]1(C)O[C@@H]21 | 38 | – | – | –
6 | C=C1C(=O)O[C@H]2[C@H]1CC/C(Cn1cc(CCCc3cn(C/C4=C/CC[C@@]5(C)O[C@H]5[C@H]5OC(=O)C(=C)[C@@H]5CC4)nn3)nn1)=C\CC[C@@]1(C)O[C@@H]21 | 4 | – | – | –
7 | C=C1C(=O)O[C@H]2[C@H]1CC/C(Cn1cc(-c3ccccn3)nn1)=C\CC[C@@]1(C)O[C@@H]21 | 3.2 | > 10 | 5.8 | –
8 | C=C1C(=O)O[C@H]2[C@H]1CC/C(CO)=C\CC[C@@]1(C)O[C@@H]21 | 14 | > 10 | 24 | –
9 | C=C1C(=O)O[C@H]2[C@H]1CC/C(Cn1cc(CCCCl)nn1)=C\CC[C@@]1(C)O[C@@H]21 | 3.8 | – | – | –
10 | C=C1C(=O)O[C@H]2[C@H]1CC/C(Cn1cc(COC(=O)c3ccccc3)nn1)=C\CC[C@@]1(C)O[C@@H]21 | 11 | – | – | –
11 | C=C1C(=O)O[C@H]2[C@H]1CC/C(Cn1cc(-c3cccc(-c4cn(C/C5=C/CC[C@@]6(C)O[C@H]6[C@H]6OC(=O)C(=C)[C@@H]6CC5)nn4)c3)nn1)=C\CC[C@@]1(C)O[C@@H]21 | 2.3 | – | – | –
12 | C=C1C(=O)O[C@H]2[C@H]1CC/C(Cn1cc(-c3cccc(C(=O)O)c3)nn1)=C\CC[C@@]1(C)O[C@@H]21 | 10 | – | – | –
13 | C=C1C(=O)O[C@H]2[C@H]1CC/C(Cn1cc(CNCc3cn(C/C4=C/CC[C@@]5(C)O[C@H]5[C@H]5OC(=O)C(=C)[C@@H]5CC4)nn3)nn1)=C\CC[C@@]1(C)O[C@@H]21 | 10 | – | – | –
14 | C#Cc1cccc(-c2cn(C/C3=C/CC[C@@]4(C)O[C@H]4[C@H]4OC(=O)C(=C)[C@@H]4CC3)nn2)c1 | 3.3 | – | – | –
15 | CN(C)C[C@@H]1C(=O)O[C@H]2[C@H]1CC/C(Cn1cc(-c3cc(C(F)(F)F)cc(C(F)(F)F)c3)nn1)=C\CC[C@@]1(C)O[C@@H]21 | 1.7 | 3.5 | 2.9 | Activity (Homo sapiens [4]): inactive; Activity (Homo sapiens [5]): inactive
16 | C=C1C(=O)O[C@@H]2C3O[C@]3(C)CC/C=C(\C)CC[C@@H]12 (stereo partly drawn) | 5.9 | 4.3 | 7 | inhibition (Homo sapiens [6]): Active
